Hits are enriched below; roughly 3.7% of the tested compounds scored in any of these assays.
GRIN3A LBD mod = modulators (binders) of human NR3A ligand-binding domain; NR3A LBD differential scanning fluorimetry, Tm shift; 0% = protein alone, 100% = glycine-bound protein; Tm shift relative to glycine control, % at 25 µM; hit rate 2.5% among 340,000;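 active means melting temperature shift of at least 10% of the positive control shift, at one fixed dose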
procasp3 activ = activates human procaspase-3. recombinant procaspase-3 D3A, Ac-DEVD-pNA absorbance 405 nm. activation, % at 8.5 µM. hit rate 0.11% among 330,000;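 active means activation above the mean of all tested compounds plus 3 SD, cut at about 21% in these data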;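 further: 0% = DMSO alone and 100% = DMSO wells spiked with extra 5 µM PC-3 D3A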
Target sequence (P42574 whole entry D9A/D28A/D175A): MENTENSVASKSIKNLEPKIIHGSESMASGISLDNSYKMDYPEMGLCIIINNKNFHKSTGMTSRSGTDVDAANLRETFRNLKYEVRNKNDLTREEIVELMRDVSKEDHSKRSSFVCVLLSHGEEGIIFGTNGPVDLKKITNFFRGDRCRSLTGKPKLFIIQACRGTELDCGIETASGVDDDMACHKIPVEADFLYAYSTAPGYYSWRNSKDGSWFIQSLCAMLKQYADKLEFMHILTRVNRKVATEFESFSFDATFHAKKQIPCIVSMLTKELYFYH
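Assay system: Autoprocessing-dead procaspase-3 D3A mutant enzyme; also added: Ac-DEVD-pNA; doses: one concentration, 8.5 µM nominal, 0.8% DMSO; times: 1 h compound preincubation, 2 h substrate hydrolysis at 25 °C; technique: 405 nm absorbance of p-nitroaniline, reads at 0 and 120 min; measure: % activation between DMSO and enzyme-spiked controls; repeats: single replicate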
aDG glyco up = alpha-DG glycosylation activation. hit rate 0.22% among 360,000. activation, % at 10 µM. Pro5-aDG cells, alpha-DG glycosylation AlphaScreen (IIH6); 0% Pro5, 100% B10-LARGE cell signal. AID 624168;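 active means activation of at least 8% versus controls, or a plate z-score of at least 8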;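 further: Pro5 are CHO cells carrying HIG-tagged alpha-DG that lacks glycosylation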
MPTP inh = blocks calcium-induced mitochondrial swelling; inhibition, % at 10 µM; AID 602449; isolated mouse mitochondria, Ca2+ swelling absorbance, 30 min; hit rate 1.4% among 360,000;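 active means inhibition of 50% or more, scaled per plate between neutral and stimulator controls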;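 further: 0% = DMSO wells given calcium and 100% = 1 mM EGTA wells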
procasp7 counter = counter-screen: procaspase-7 (human) activation; recombinant procaspase-7, Ac-DEVD-pNA absorbance 405 nm; D23A/D198A/D206A triple mutant, cannot self-cleave; scale: DMSO 0, 5 µM enzyme 100; activation, % at 8.5 µM; AID 463210; hit rate 0.093% among 330,000;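 active means percent activation above the screen-wide mean plus 3 SD, cut at about 25% in these data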
Target sequence (P55210 whole entry D23A/D198A/D206A): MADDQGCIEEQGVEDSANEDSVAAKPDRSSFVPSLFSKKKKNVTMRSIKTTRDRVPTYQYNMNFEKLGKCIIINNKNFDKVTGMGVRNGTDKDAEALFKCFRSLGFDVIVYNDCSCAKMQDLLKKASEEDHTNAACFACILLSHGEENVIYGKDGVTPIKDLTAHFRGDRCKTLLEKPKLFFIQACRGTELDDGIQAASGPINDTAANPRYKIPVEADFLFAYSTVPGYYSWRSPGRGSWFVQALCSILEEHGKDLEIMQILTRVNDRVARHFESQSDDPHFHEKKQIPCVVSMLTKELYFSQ
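Assay system: Uncleavable procaspase-7 mutant enzyme / Input: 2 µM procaspase-7 mutant as dispensed / Dosing: single nominal 8.5 µM compound dose, 0.8% DMSO final / Timing: 1 h enzyme–compound preincubation and 2 h substrate reaction, both 25 °C / Detection: p-Nitroaniline absorbance at 405 nm, read at 0 and 120 min / Replication: singlicate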
Starred values were filed as active, the others as inactive; nt = no result shown.

SMILES	GRIN3A LBD mod	procasp3 activ	aDG glyco up	MPTP inh	procasp7 counter
OC[C@@H]1CN(C2CCCC2)C[C@H](n2cnc3c(NC4CC4)ncnc32)O1	nt	nt	0.0	-0.2	nt
CN1CCC(N(C)C(=S)Nc2ccc(F)cc2)CC1	1.4	-7.7	-0.1	-1.8	-4.1
CCOC(=O)c1ccc(N2CCN(C(=O)c3ccccc3)CC2)c(NC(=O)c2ccco2)c1	-1.0	4.8	-0.2	-2.3	-8.7
COc1ccc(NC(=O)CNc2cccc(C#N)c2)cc1Cl	0.6	7.5	0.5	-1.7	6.3
COc1ccc(CC(=O)N/N=C/c2cccs2)cc1OC	1.7	6.7	0.2	0.6	-8.7
CCC(CO)Oc1cc(NCc2ccc(C(C)(C)C)cc2)c2ncn(C(C)C)c2c1 (configuration not stated)	-34.4	-8.3	5.2*	5.5	2.5
COC(=O)[C@@]12C[C@@H](CC(=O)N3CCOCC3)C(=O)N(Cc3cccc4ccccc34)C1=CCC(C)(C)C2	nt	nt	0.0	1.7	nt
COc1ccc(C(=O)/C=C/C(=O)N(Cc2ccccc2)C(C(=O)NC2CCCCC2)c2ccncc2)c(O)c1 (configuration not stated)	17.4*	1.5	0.1	1.4	-9.1
O=S(=O)(c1ccc(S(=O)(=O)N2CCCC2)cc1)N1CCCCC1	-3.1	-5.8	nt	nt	-1.4
CS(=O)(=O)c1ccccc1C(=O)Nc1ccc(-c2nc3ccccc3[nH]2)cc1	-6.1	-2.7	-0.4	-0.6	6.2
CC(C)CCn1cnc2c1c(=O)[nH]c(=O)n2Cc1ccccc1	-1.3	2.0	0.1	0.8	-3.5
COc1ccc(Nc2nc(NCc3ccco3)nc(N/N=C/c3ccccc3F)n2)cc1	15.9*	-11.6	-0.4	0.9	-3.9
Cn1c(CCCOc2ccc(Cl)cc2Cl)nnc1SCC(=O)Nc1cccc(F)c1	0.8	-1.4	0.1	-20.8	8.0
Cc1cccc(/C=N/NC(=O)c2cc(-c3cccnc3)nc3c2c(C)nn3-c2ccccc2)c1	23.5*	-3.5	-0.1	4.0	1.4
Cc1c(/C=N/NC(=O)c2ccc(O)cc2)c2ccccn2c1C(=O)c1ccc(F)cc1	17.7*	-7.9	-0.1	-1.0	2.2
NNC(=O)c1cc(NS(=O)(=O)c2cccs2)cc(NS(=O)(=O)c2cccs2)c1	-2.1	7.4	-0.1	-1.4	3.9
CCC(Sc1nc2ccc(C)cc2[nH]1)C(=O)O (configuration not stated)	-1.1	1.0	-0.2	-0.1	0.5
O=c1c2ccc(Cl)cc2nc2n1CC/C2=C\c1cccc(O)c1	23.4*	2.3	0.2	3.5	-9.1
CCCCN1C(=O)C(CC(=O)NCCN2CCOCC2)CC(C(=O)N(CC)CC)=C1C (configuration not stated)	nt	nt	-0.3	2.0	nt
COc1ccccc1NC(=S)N(Cc1ccccc1)Cc1ccccn1	13.4*	-4.6	0.3	-0.4	5.3
COc1ccc(NC(=O)NCCC2=CCCCC2)cc1	30.6*	-3.5	-0.1	1.8	7.9
N#Cc1c(NC(=O)CN2C(=O)c3ccccc3C2=O)oc(-c2ccccc2)c1-c1ccccc1	17.0*	-5.2	0.1	-1.4	-9.7
Cc1ccccc1Nc1nc(Cl)nc(NC(C)(C)C)n1	nt	nt	0.3	0.6	nt
CC(Nc1nc2ncn(Cc3ccccc3)c2c(=O)[nH]1)C(=O)O (configuration not stated)	14.6*	14.9	0.1	-1.0	3.8
CCOC(=O)c1c(NC(=O)CSc2ncnc3[nH]ncc23)sc2c1CCC(C)C2 (configuration not stated)	0.1	2.5	-0.3	2.2	3.0
SMILES	GRIN3A LBD mod	procasp3 activ	aDG glyco up	MPTP inh	procasp7 counter
CCCCOc1ccc(C(=O)Nn2cnnc2)cc1	14.2*	0.0	-0.4	-1.5	7.6
CC(C)c1ccc(NC(=O)C2(C)Cc3c(-c4cccc(C(N)=O)c4)ccnc3O2)cc1 (configuration not stated)	nt	nt	0.6	0.4	nt
COc1cccc(NS(=O)(=O)c2ccc3[nH]cc(C(=O)NCCC(C)C)c(=O)c3c2)c1	17.6*	2.9	0.1	-3.0	1.9
O=C(O)c1c(-c2ccccc2)cnc2ccccc12	nt	nt	-0.4	-2.2	nt
O=C(Nc1ccc2oc(-c3ccccc3Cl)nc2c1)c1cncc(Br)c1	11.6*	0.1	0.2	21.1	3.5
O=C(Nc1ccc(-c2nc3ccccc3[nH]2)cc1)c1ccc(N2C(=O)CCC2=O)cc1	24.2*	15.8	0.2	0.4	2.7
CC1(c2ccccc2)NC(=O)N(CC(=O)NNC(=O)c2cccc(Cl)c2)C1=O (configuration not stated)	-0.3	2.8	-0.2	-0.8	-0.2
Cc1cccc2cc3c(N)c(C(=O)Nc4ccc(N5CCOCC5)cc4)sc3nc12	13.6*	2.3	0.0	7.7	-5.4
CCOc1ccc(Br)cc1S(=O)(=O)Nc1ccc(Cl)c(S(=O)(=O)N(CC)c2ccccc2)c1	12.5*	-0.6	0.0	6.7	-10.6
CC(=O)Nc1cccc(NC(=O)Nc2ccc(C)c(Cl)c2)c1	35.9*	-2.0	0.0	2.8	2.4
Cc1cccc(-n2ncc3c(Nc4ccc(F)cc4)ncnc32)c1	24.4*	9.9	0.0	4.6	4.1
COc1ccc(OC)c(C(=O)COC(=O)COc2ccccc2F)c1	2.6	nt	0.2	-0.5	nt
Cc1cccc(C2=NN(c3ccccc3)[C@@H](C(=O)N3CCOC3=O)[C@@H]2c2ccc([N+](=O)[O-])cc2)c1	7.8	0.7	0.2	1.1	2.7
O=c1cc(-c2ccccc2)oc2ccccc12	0.8	-12.9	-0.2	0.5	6.0
O=C(COC(=O)CNC(=O)c1ccc(Cl)cc1Cl)NC1CCCCCCC1	0.8	-4.9	0.0	-1.1	7.7
COc1ccc2cc3cc(C(=O)Nc4ccc5c(c4)OCCO5)oc3nc2c1	26.3*	-6.3	0.8	1.9	5.7
CC(=O)Nc1ccc(Nc2cc(C)nc3c(-c4ccc(Cl)cc4)cnn23)cc1	29.9*	5.7	2.8	0.8	1.6
Cc1cccc2cc(CN(Cc3ccc(F)cc3)C(=O)N(C)C)c3nnnn3c12	11.9*	0.9	-0.2	2.3	1.4
COc1ccccc1NC(=O)c1ccc(NC(=O)COC(=O)C2(C)CC2(Cl)Cl)cc1 (configuration not stated)	25.3*	-4.9	-0.2	2.6	6.8
O=C(CSc1nc2ccccc2o1)Nc1ccc(Cl)cc1	19.4*	-11.4	-0.1	41.6	3.8
OC(c1ccc(Cl)cc1)c1ncc(-c2cccc(C(F)(F)F)c2)[nH]1 (configuration not stated)	nt	nt	1.0	16.6	nt
O=S1(=O)CC(N2CCCC2)CN1Cc1cn(Cc2ccc(F)cc2)nn1 (configuration not stated)	nt	nt	0.0	1.1	nt
Cc1ccccc1C(=O)Nc1ccc(-c2nc3ccc(C(=O)c4ccccc4)cc3[nH]2)cc1	16.8*	-1.2	2.5	-0.4	-0.3
O=C(c1ccccc1)n1c2ccccc2c(=O)n1-c1ccccc1CCl	nt	nt	-0.1	-1.1	nt
O=[N+]([O-])c1ccc(N=Nc2c(Cl)cc(O)cc2Cl)cc1	17.6*	-4.4	-0.6	25.9	-1.6
